Results from different studies.
Each line is one published result; the experiments were not run side by side.

NCc1ccc(-c2nn(Cc3ccccc3)c3ccccc23)o1 has a solubility of over 45 µg/mL (aqueous buffer; 6 h; pH 7.4).
O=c1c2c([nH]c3cc(Oc4ccc(OC(F)(F)F)cc4)ccc13)CCCC2 gave a solubility of 18.5 µM (absorbance; aqueous buffer; 90 min; pH 7.4).
The solubility of O=C(Nc1ccc(OC(F)(F)F)cc1)N[C@H]1CC[C@H](Oc2ccc(C(=O)O)cc2)CC1 is reported as 0.0008 µg/mL (simulated gastric fluid; 1 h; pH 1; 37 °C; acidic).
For Cc1ccc(Nc2ncnc3ccc(-c4cccc(N5CCOCC5)c4)cc23)cc1, the solubility was 0.9 µM (aqueous buffer; pH 7.4; 25 °C).
Cn1cc(-c2ccc3c(Cl)cn(CC(=O)Nc4ccccc4Cl)c3c2)cn1 has a solubility of under 2.7 µM (PBS; pH 7.4).
CCCCN(CCCC)CCCOc1ccc2c(=O)c3c([nH]c2c1)CCCC3 has a solubility of over 500 µM (absorbance; aqueous buffer; 90 min; pH 7.4).
NCc1ccc(-c2nn(Cc3ccccn3)c3cccnc23)o1 has a solubility of over 30 µg/mL (aqueous buffer; 6 h; pH 7.4).
CNS(=O)(=O)c1ccc(Nc2ncc(C(F)(F)F)c([C@H]3CC[C@@](C)(O)CC3)n2)c(C)c1 has a solubility of 11 µM (PBS; 2 h; pH 7.4).
The solubility of OCc1ccc(-c2nn(Cc3ccccc3)c3ccccc23)o1 is reported as 3 µg/mL (aqueous buffer; 6 h; pH 7.4).
For CN1CCN(c2cccc(-c3ccc4ncnc(Nc5ccc(Cl)c(C(F)(F)F)c5)c4c3)c2)CC1, the solubility was under 1.4 µM (aqueous buffer; pH 7.4; 25 °C).
CNS(=O)(=O)c1ccc(Nc2ncc(C(F)(F)F)c(N3CCC[C@](C)(O)C3)n2)c(C)c1 gave a solubility of 194 µM (FaSSIF; 2 h).
O=c1c2ccc(Oc3ccc(OC(F)(F)F)cc3)cc2[nH]c2cc(F)c(Cl)cc12 gave a solubility of under 3.12 µM (absorbance; aqueous buffer; 90 min; pH 7.4).
The solubility of CO[C@H]1C[C@@H]2CC[C@@H](C)[C@@](O)(O2)C(=O)C(=O)N2CCCC[C@H]2C(=O)O[C@H]([C@H](C)C[C@@H]2CC[C@@H](O)[C@H](OC)C2)CC(=O)[C@H](C)/C=C(\C)[C@@H](O)[C@@H](OC)C(=O)[C@H](C)C[C@H](C)/C=C/C=C/C=C/1C is reported as 6.03 µM (aqueous buffer; 18 h; pH 7.4).
The solubility of Cc1nsc(-c2nnc3n2CCN(C(=O)c2ccc(F)cc2)[C@@H]3C)n1 is reported as 350 µg/mL (aqueous buffer; pH 7.4).
O=c1c2ccc(OCc3ccc(C(F)(F)F)cc3)cc2[nH]c2cc(Cl)cc(F)c12 gave a solubility of under 3.12 µM (absorbance; aqueous buffer; 90 min; pH 7.4).
With COc1cc(NC(=O)Cn2cc(Cl)c3ccc(-c4cnn(C)c4)cc32)cc(OC)c1OC the solubility was under 2.7 µM (PBS; pH 7.4).
The solubility of CC(C)N(c1ccc(Cl)c(F)c1)c1ccc(NC(=O)CN(C)c2ccccc2N2CCCC2=O)cn1 is reported as 9.6 µM (PBS; pH 7.4).
With c1cc(-c2ccc3ncnc(NC4CCOCC4)c3c2)cc(N2CCOCC2)c1 the solubility was 202 µM (aqueous buffer; pH 7.4; 25 °C).
The solubility of Cc1c(Cl)cccc1-c1ccc2c(c1)N(Cc1noc(C3CCC3)n1)C(=O)CO2 is reported as 100 µM (PBS; 8 h; pH 7.4).
For CCOC(=O)C1=C(CN2CCC[C@@H]2C(=O)Nc2ccc(B(O)O)cc2)NC(c2nccs2)=N[C@H]1c1ccc(F)cc1Br, the solubility was 257 µg/mL (HPLC; aqueous buffer; pH 2).
CCCN(CCC)CCCOc1ccc2c(=O)c3c([nH]c2c1)CCCC3 gave a solubility of over 500 µM (absorbance; aqueous buffer; 90 min; pH 7.4).
CC(C)(C(=O)O)[C@H](NC(=O)Cc1cccc(I)c1)c1ccc2oc(=O)[nH]c2c1 gave a solubility of over 700 µM (aqueous buffer; pH 6.8).
For CC(=O)O[C@@H]1CC[C@@]2(C)[C@@H](CC[C@]3(C)[C@@H]2C(=O)C=C2[C@@H]4[C@@H](C)[C@H](C)CC[C@]4(C)CC[C@]23C)[C@@]1(C)C(=O)O, the solubility was 6.45 µg/mL (PBS; pH 7.4).
For Cc1cc(-c2ccnc3[nH]cc(F)c23)cc(F)c1[C@@]1(O)[C@H](C)CN(C(=O)CN)C[C@@H]1C, the solubility was 11.9 µg/mL (aqueous buffer).
With CCN(c1ccc(C)cc1)c1ccc(NC(=O)CN(C)c2ccccc2N2CCCC2=O)cn1 the solubility was 3.4 µM (PBS; pH 7.4).
For CCOC(=O)C1=C(CN2CCOCC2)NC(c2nccs2)=NC1c1ccc(F)cc1Br (centres unmarked), the solubility was under 1 µg/mL (HPLC; aqueous buffer; pH 7.4).
The solubility of CN1CCN(c2cccc(-c3ccc4ncnc(Nc5ccc([N+](=O)[O-])c(C(F)(F)F)c5)c4c3)c2)CC1 is reported as 2 µM (aqueous buffer; pH 7.4; 25 °C).
Cc1ccccc1CN1C(=O)C2=C(CCN(Cc3ccccc3)C2)N2CCN=C12 gave a solubility of 62200 µg/mL (shake flask; aqueous buffer; pH 1).
Cc1ncsc1-c1ccc(CNC(=O)[C@@H]2C[C@@H](O)CN2C(=O)[C@@H](NC(=O)COCCOCCOCCNC(=O)C[C@@H]2N=C(c3ccc(Cl)cc3)c3c(sc(C)c3C)-n3c(C)nnc32)C(C)(C)C)cc1 has a solubility of 45 µg/mL (HPLC; water; pH 6.9).
OCc1ccc(-c2nn(Cc3ccccn3)c3ccccc23)o1 gave a solubility of over 45 µg/mL (aqueous buffer; 6 h; pH 7.4).
For O=C(O)c1cc(-c2ccc(-n3ccnn3)cc2)c2ccc(-c3ccc(C(F)(F)F)cc3)cc2c1, the solubility was 9.1 µg/mL (aqueous buffer; pH 7.4).
For c1cc(-c2ccc3ncnc(Nc4ncco4)c3c2)nc(N2C[C@H]3C[C@@H]2CO3)n1, the solubility was 48 µM (aqueous buffer; pH 7.4; 25 °C).
COc1ncccc1Cn1nc(-c2ccc(CO)o2)c2ccccc21 gave a solubility of over 33 µg/mL (aqueous buffer; 6 h; pH 7.4).
With Cc1ccc(N(C)c2ccc(NC(=O)CN(C)c3ccccc3N3CCCC3=O)cc2)cc1 the solubility was 7.2 µM (PBS; pH 7.4).
O=C(O)c1cc(-c2ccc(-n3ccnn3)cc2)cc(-n2cc(-c3ccc(C(F)(F)F)cc3)nn2)c1 gave a solubility of 0.74 µg/mL (aqueous buffer; pH 4).
With C[C@H]1CN(c2cccc(-c3ccc4ncnc(Nc5ncco5)c4c3)c2)CCO1 the solubility was 6 µM (aqueous buffer; pH 7.4; 25 °C).
The solubility of CNS(=O)(=O)c1ccc(Nc2ncc3cc(Cl)c(=O)n(C4CCCC4)c3n2)c(C)c1 is reported as 15 µM (FaSSIF; 2 h).
The solubility of c1coc(Nc2ncnc3ccc(-c4cncc(N5CCOCC5)n4)cc23)n1 is reported as 19 µM (aqueous buffer; pH 7.4; 25 °C).
Cc1ccc(Oc2ccc(NC(=O)CNc3ccccc3N3CCCC3=O)cc2)cc1 gave a solubility of 9.1 µM (PBS; pH 7.4).
c1ccc(Oc2ccc(Nc3c4c(nc5ccccc35)CCC4)cc2)cc1 has a solubility of 25 to 50 µg/mL (simulated gastric fluid; 30 min; pH 2; acidic).
The solubility of COc1ccc(Nc2cnnc3cc(-c4cnc(N5CCCN(C)CC5)nc4)ccc23)cc1Cl is reported as 1000 µM (aqueous buffer; pH 7.4; 25 °C).
NCc1ccc(-c2nn(Cc3ccncc3)c3ccccc23)o1 has a solubility of over 30 µg/mL (aqueous buffer; 6 h; pH 7.4).
Clc1ccc(Nc2ncnc3ccc(-c4cccc(N5CCOCC5)c4)cc23)cc1 has a solubility of under 0.4 µM (aqueous buffer; pH 7.4; 25 °C).
With Cc1ccc(N(c2ccc(NC(=O)CN(C)c3ccccc3N3CCCC3=O)cc2)C(C)C)cc1 the solubility was under 2.5 µM (PBS; pH 7.4).
